Results from PubChem BioAssay AID588746 (Vanderbilt Specialized Chemistry Center, 2011).
One block for each compound: values may come before it. Calls of active or inactive are those of the source.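 How the source made its calls: active means a clear concentration-dependent response in the calcium flux assay, with a fitted half-maximal potency; inactive means the rest.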

Target: Muscarinic acetylcholine receptor M2 (Homo sapiens) (UniProt P08172)
Test: M2 positive allosteric modulation, counter-screen, dose response, counter-screen, human, CHO Gqi5 cells, calcium fluorescence (AID 588746)
Settings: CHO hM2/Gqi5 calcium mobilization, Fluo-4 fluorescence
How it was run: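 Material – hM2/Gqi5 CHO cells · Also added – acetylcholine at EC20, followed by acetylcholine at EC80 · Schedule – 144 s compound pretreatment, 86 s EC20–EC80 gap, 37 °C · Signal – Fluo-4 calcium kinetic read · Evaluation – % of maximal ACh response and EC50 · Control set – 1 mM ACh maximum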

Sequence of Muscarinic acetylcholine receptor M2 (Homo sapiens) (P08172 whole entry, looked up): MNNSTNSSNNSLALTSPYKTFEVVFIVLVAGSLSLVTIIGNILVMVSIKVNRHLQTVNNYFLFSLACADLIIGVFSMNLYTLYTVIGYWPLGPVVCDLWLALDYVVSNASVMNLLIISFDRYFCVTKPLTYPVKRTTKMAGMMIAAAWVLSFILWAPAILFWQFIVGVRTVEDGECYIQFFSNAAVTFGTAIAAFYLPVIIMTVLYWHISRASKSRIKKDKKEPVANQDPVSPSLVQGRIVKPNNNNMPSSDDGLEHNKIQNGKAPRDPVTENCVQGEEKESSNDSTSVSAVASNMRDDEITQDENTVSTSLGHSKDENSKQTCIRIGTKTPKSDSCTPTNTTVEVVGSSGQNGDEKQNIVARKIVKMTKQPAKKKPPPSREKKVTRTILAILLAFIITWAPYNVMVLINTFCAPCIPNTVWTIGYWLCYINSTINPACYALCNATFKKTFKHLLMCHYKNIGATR

Structure (SMILES): Cc1nc2sc(C(=O)NCc3nccs3)c(N)c2c(C)c1Cl
percent of ACh max response (at 30 µM (top of the series)): inactive

Structure (SMILES): Cc1nc2sc(C(=O)NCc3ccncn3)c(N)c2c(C)c1Cl
percent of ACh max response (at 30 µM (top of the series)): inactive

Structure (SMILES): Cc1nc2sc(C(=O)NCc3cccnc3)c(N)c2c(C)c1Cl
percent of ACh max response (at 45.3 µM (top of the series)): inactive

Structure (SMILES): Cc1nc2sc(C(=O)NCc3ccccc3)c(N)c2c(C)c1Cl
percent of ACh max response (at 37.4 µM (top of the series)): inactive

Structure (SMILES): Cc1nc2sc(C(=O)NCCc3ccncc3)c(N)c2c(C)c1Cl
percent of ACh max response (at 30 µM (top of the series)): inactive

Structure (SMILES): Cc1nc2sc(C(=O)NCc3ccncc3)c(N)c2c(C)c1Cl
percent of ACh max response (at 45.3 µM (top of the series)): inactive

Other lines, results leading:

percent of ACh max response (at 36.8 µM (top of the series)): inactive
Structure (SMILES): Cc1nc2sc(C(=O)NCc3ccc4c(c3)OCO4)c(N)c2c(C)c1Cl

percent of ACh max response (at 30 µM (top of the series)): inactive
Structure (SMILES): Cc1nc2sc(C(=O)NCc3cccc(F)c3F)c(N)c2c(C)c1Cl

EC50: 548 nM
Structure (SMILES): Cc1nc2sc(C(=O)NC3CC3)c(N)c2c(C)c1Cl
